TRPC6 inhibitor: mouse TRPC6 channel inhibitors, primary screen, cell-based, HEK293, membrane potential dye | B-score at 10 µM | 1.1% of 310,000 active | AID 2553, 2010 | Short transient receptor potential channel 6 (Mus musculus), Q61143 | ACh-evoked depolarization; stronger effect = lower value;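 active = B-score under library mean minus 3 SD, initial fluorescence not abnormally high, positive integrated signal ratio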;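 note: B-score derived from integrated fluorescence ratio over the kinetic read; more negative B-score means stronger inhibition of depolarization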
Kir21 block: inhibitors of mouse Kir2.1 inward-rectifier potassium channel; Inward rectifier potassium channel 2 (Mus musculus), P35561; HEK293-Kir2.1, FluxOR thallium flux fluorescence; stronger effect = lower value; B-score at 10 µM; 0.85% of 310,000 active; AID 1672, 2009;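 active = fluorescence ratio B-score at or below minus 3 SD of library scores, with starting-brightness B-score within 2 SD, cut at about -4.2 in these data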;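 note: channel flux triggered by added potassium and thallium sulfate stimulus; B-score of peak minus minimum fluorescence over baseline after thallium stimulus; more negative B-score means stronger Kir2.1 block with less thallium influx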
TRPC6 activator: mouse TRPC6 channel activators, primary screen, cell-based, HEK293, membrane potential dye | AID 2550, 2010 | Short transient receptor potential channel 6 (Mus musculus), Q61143 | HEK293-TRPC6 membrane potential dye fluorescence; stronger effect = higher value | 0.13% of 310,000 active | B-score at 10 µM;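 active = B-score of the integrated fluorescence ratio above library mean plus 3 SD, and starting fluorescence ratio within library mean plus 5 SD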;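 note: higher score means more depolarization so channel activation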
TRPC4 act: activators of mouse TRPC4 channel, primary screen, Fluo4 calcium, HEK293 TRPC4beta/mu-opioid cells | B-score at 10 µM | 0.49% of 310,000 active | Fluo4 calcium fluorescence; stronger effect = higher value | Short transient receptor potential channel 4 (Mus musculus), Q9QUQ5;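 active = B-score above 5 SD of library B-scores, and initial fluorescence ratio not above library mean plus 5 SD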;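 note: positive B-score marks a calcium rise read as TRPC4 activation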
Target sequence (Q9QUQ5 whole entry, looked up): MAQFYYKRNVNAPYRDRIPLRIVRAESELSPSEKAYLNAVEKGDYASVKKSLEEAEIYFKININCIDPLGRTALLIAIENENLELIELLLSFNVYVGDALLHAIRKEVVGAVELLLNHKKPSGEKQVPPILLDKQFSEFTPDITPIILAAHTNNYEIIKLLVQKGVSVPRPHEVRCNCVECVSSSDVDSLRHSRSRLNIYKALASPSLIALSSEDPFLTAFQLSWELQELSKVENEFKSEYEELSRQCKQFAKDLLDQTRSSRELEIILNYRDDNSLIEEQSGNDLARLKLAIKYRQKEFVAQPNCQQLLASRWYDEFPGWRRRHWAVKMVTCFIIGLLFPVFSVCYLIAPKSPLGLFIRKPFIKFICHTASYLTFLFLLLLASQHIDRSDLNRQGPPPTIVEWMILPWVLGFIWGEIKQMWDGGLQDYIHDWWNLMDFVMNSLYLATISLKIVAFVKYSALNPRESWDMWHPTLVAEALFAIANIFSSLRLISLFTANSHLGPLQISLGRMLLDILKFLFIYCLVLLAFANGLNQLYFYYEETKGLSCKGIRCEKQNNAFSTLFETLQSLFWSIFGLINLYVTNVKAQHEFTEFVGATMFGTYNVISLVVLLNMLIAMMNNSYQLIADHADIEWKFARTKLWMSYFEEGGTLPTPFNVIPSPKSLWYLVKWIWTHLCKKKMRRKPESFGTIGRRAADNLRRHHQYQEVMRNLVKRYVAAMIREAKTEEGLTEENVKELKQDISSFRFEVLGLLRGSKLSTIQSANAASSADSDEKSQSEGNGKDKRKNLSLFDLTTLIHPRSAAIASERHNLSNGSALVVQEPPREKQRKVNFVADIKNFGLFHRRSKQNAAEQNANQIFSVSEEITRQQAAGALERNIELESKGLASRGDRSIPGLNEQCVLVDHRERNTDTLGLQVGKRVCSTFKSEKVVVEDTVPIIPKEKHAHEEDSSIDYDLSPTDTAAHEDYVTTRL
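Assay system: HEK293 cells stably co-expressing mouse TRPC4beta and mu-opioid receptor / Timing: Fluo4 dye loading 45 min at room temperature, 110 s recording / Signal: Fluo4 calcium-sensitive dye fluorescence, kinetic, 1 Hz baseline / Read-out: integrated baseline-normalised fluorescence ratio, converted to per-well B score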
TRPC4 potent: positive allosteric modulators of TRPC4, primary screen, cell-based, mouse TRPC4beta, HEK293 mu-opioid, Fluo-4 calcium; Short transient receptor potential channel 4 (Mus musculus), Q9QUQ5; DAMGO EC20, Fluo-4 Ca2+ flux; stronger effect = higher value; B-score at 10 µM; 0.42% of 310,000 active; AID 2227, 2009;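 active = B-score of calcium response area above 5 SD of library B-scores, with initial fluorescence ratio within 5 SD of library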;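 note: B-score of integrated fluorescence ratio over time as area under calcium response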
TRPC4 inh: inhibitors of mouse TRPC4 channel, primary screen, Fluo4 calcium, HEK293 TRPC4beta/mu-opioid cells; 0.39% of 300,000 active; AID 2247, 2010; DAMGO-evoked Fluo4 calcium flux; stronger effect = lower value; B-score at 10 µM;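 active = B-score over 3 SD under the library average, no early fluorescence shift, positive overall ratio signal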
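Assay system: HEK293 cells with stable TRPC4beta plus mu-opioid receptor expression. Dosing: single dose. Measured by: Fluo4 Ca2+ flux fluorescence. Also added: DAMGO in two steps, submaximal then maximal. Read-out: B score from integrated Fluo4 fluorescence ratio.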
TRPC4 spec 2: second check of whether TRPC6 inhibitors also affect mouse TRPC4 | shares compounds with TRPC6 inhibitor | HEK293 TRPC4/MOR, membrane potential dye fluorescence; channel activated by saturating DAMGO dose | inhibition, % at 10 µM | 42% of 920 active | AID 2776;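 active = compounds whose fluorescence signal differed from control wells by over 3 SD, either direction, in both duplicate plates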
TRPC4 spec: mouse TRPC4 modulation by TRPC6 hits, confirmation, selectivity assay for TRPC6 inhibitor project, cell-based, HEK293 TRPC4/mu-opioid, membrane potential dye; shares compounds with TRPC6 inhibitor; membrane potential fluorescence; activity change, negative = inhibition, % at 10 µM; 61% of 920 active; AID 2777, 2010;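 active = rise or fall in signal beyond 3 SD of buffer-only wells in both replicate plates, either sign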;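 note: integrated kinetic ratio of fluorescence range over baseline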
HEK293 MPD ctr 2-1: nonspecific membrane potential effects, parental HEK293, confirmation, counter-screen for TRPC6 inhibitor project, cell-based, second counter screen | shares compounds with TRPC6 inhibitor | AID 2779, 2010 | signal change vs control, % at 10 µM | 31% of 920 active | parental HEK293 membrane potential dye fluorescence; maximal acetylcholine challenge after compound addition;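 active = membrane potential signal moving either way by over 3 SD of the maximum-effect control, in both duplicate plates, meaning non-specific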
HEK293 MPD ctr-1: membrane potential modulation in parental HEK293, confirmation, counter-screen for TRPC6 inhibitor project, cell-based; membrane potential signal change, % at 10 µM; 60% of 920 active; parental HEK293 membrane potential dye fluorescence; shares compounds with TRPC6 inhibitor;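 active = membrane potential signal shifting up or down by more than 3 SD of buffer-only wells, on both duplicate plates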
HEK293 MPD ctr-2: parental HEK293 membrane potential modulation, confirmation, counter-screen for TRPC6 modulator project, cell-based; shares compounds with TRPC6 inhibitor; membrane potential dye fluorescence; membrane potential signal change, % at 10 µM; 51% of 2,400 active; AID 488924, 2010;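 active = membrane potential signal moves up or down beyond 5 SD from buffer-only wells, on both duplicate plates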
HEK293 MPD ctr 2-2: parental HEK293 nonspecific activity of TRPC6 modulators, second screen; shares compounds with TRPC6 inhibitor; membrane potential dye fluorescence; after compound, maximal acetylcholine stimulation; inhibition, % at 10 µM; 14% of 2,400 active;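 active = membrane potential signal drops by more than 5 SD from the mean control signal, in both duplicate plates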;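 note: plate controls were acetylcholine ECmax control wells for no effect and buffer only wells for full effect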
TRPC4 ctr mod: TRPC4 modulation by TRPC6 hit compounds, confirmation, selectivity assay for TRPC6 modulator project, cell-based, HEK293 TRPC4/mu-opioid, membrane potential dye, mouse | percent change from control (negative = decrease, positive = increase), % at 10 µM | membrane potential fluorescence | 69% of 2,400 active | shares compounds with TRPC6 inhibitor;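 active = membrane potential signal moved up or down beyond 5 SD of buffer control wells, in both duplicate plates, actives on both sides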;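 note: plate controls were assay buffer wells for no effect and DAMGO maximal-effect wells for full effect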
TRPC4 ctr inh 2: mouse TRPC4 off-target activity of TRPC6 modulators, second screen. 55% of 2,400 active. shares compounds with TRPC6 inhibitor. inhibition, % at 10 µM. AID 488928. HEK293 TRPC4/mu-opioid, membrane potential dye fluorescence; stimulated with maximal-effect DAMGO;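 active = drop in membrane potential signal beyond 5 SD of the control wells in both duplicate plates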;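 note: TRPC4 counter screen for TRPC6 hits run under conditions tuned for TRPC6 not TRPC4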
TRPC6 inh conf: mouse TRPC6 channel inhibitors, confirmation, HEK293 cells, membrane potential dye, duplicate | shares compounds with TRPC6 inhibitor | ACh-evoked depolarization | inhibition, % at 10 µM | 43% of 3,300 active | AID 488960, 2010;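 active = fluorescence ratio falls more than 5 SD below the full-stimulation control mean, in both duplicate runs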;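 note: integrated fluorescence ratio of peak minus minimum over baseline after agonist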
TRPC6 act confirm: mouse TRPC6 channel activators, confirmation, HEK293 cells, membrane potential dye, duplicate. shares compounds with TRPC6 inhibitor. HEK293-TRPC6 membrane potential dye fluorescence, FDSS. activation, % at 10 µM. 11% of 2,800 active. AID 488961, 2010;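 active = ratio signal rise beyond 5 SD above unstimulated control wells' mean, seen in both duplicate runs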;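 note: plate controls were buffer EC0 wells for no effect and acetylcholine ECmax response for full effect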
Active calls of the source: *; i = inactive; . = no result given. The list is not random: actives were taken first. Their share in the collection is about 2.9%.

SMILES	TRPC6 inhibitor	Kir21 block	TRPC6 activator	TRPC4 act	TRPC4 potent	TRPC4 inh	HEK293 MPD ctr-2	HEK293 MPD ctr 2-2	TRPC4 ctr mod	TRPC4 ctr inh 2	TRPC6 inh conf	TRPC6 act confirm	others
COC(=O)C1=C(C)N(Cc2ccccc2)C(=NCc2cc(OC)c(OC)c(OC)c2)N[C@H]1c1ccccc1	i	-4	i	i	i	i	.	.	.	.	.	.
COc1ccc(C2Nc3cccc4cccc(c34)N2)cc1	-5*	-1	i	i	i	i	i	i	-16%*	45%*	i	i
CC#CC(=O)N1CCC(C(=O)Nc2ccc(Oc3ccccc3)nc2)CC1	i	-0.47	i	i	i	i	.	.	.	.	.	.
CC1=Nc2ccccc2/C1=C/c1sc(=N)n(-c2nccs2)c1O	i	-2.6	36*	i	i	i	714%*	i	110%*	i	i	192%*
Oc1c(C2=NCCNC(C(F)(F)F)=C2)ccc2ccccc12	-5*	0.1	i	i	i	i	-96%*	i	-22%*	47%*	i	i
O=C(c1ccc(OC2CCN(C/C=C/c3ccc(F)cc3)CC2)cc1)N1CCCC1	i	0.07	i	i	i	i	.	.	.	.	.	.
O=c1c2ccccc2ncn1CCCCOc1ccc(Br)cc1	i	0.77	i	i	i	i	.	.	.	.	.	.
Cc1ccc(S(=O)(=O)CCC(=O)N2CCc3ccccc32)cc1	i	-2.5	i	i	i	i	.	.	.	.	.	.
CCOC(=O)c1c(C)n(C)c2ccc(O)c(CN3CCCCC3)c12	-8*	-4	i	i	i	i	-172%*	i	-30%*	59%*	66%*	i
O=C(c1ccc(Cl)cc1)C1CCCN(Cc2cccn2-c2ccccn2)C1 (stereo not drawn)	i	-1.4	i	i	i	i	.	.	.	.	.	.
CC(NC(=O)C1CC1)C(c1cccs1)N1CCOCC1 (stereo not drawn)	i	1.6	i	i	i	i	.	.	.	.	.	.
CN(Cc1ccc(F)cc1)S(=O)(=O)c1nnc(NC(=O)c2ccccc2Br)s1	i	-1.2	17*	i	i	-6*	i	i	17%*	62%*	i	i
CC1CCC(C(C)C)C(OC(=O)C[n+]2cc(-c3ccc(Cl)cc3)n3c2CCC3)C1 (stereo not drawn)	i	-1.9	i	i	i	i	.	.	.	.	.	.
Cc1cccn2c(=O)c3cc(C(=O)NCCc4ccccc4)c(=N)n(CCCn4ccnc4)c3nc12	-6.2*	-0.55	i	i	i	i	i	100%*	i	i	i	i
COc1cccc(NC(=O)C(OC(=O)c2cnc(C)cn2)c2ccccc2)c1 (stereo not drawn)	i	-0.33	i	i	i	i	.	.	.	.	.	.
COc1cc(S(=O)(=O)NC2CCSc3ccccc32)ccc1NC(C)=O (stereo not drawn)	i	0.29	i	i	i	i	.	.	.	.	.	.
COc1ccccc1CN1CCN(C(CC(C)C)c2nnnn2Cc2cccs2)CC1 (stereo not drawn)	-7.2*	-3.7	i	i	i	i	.	.	.	.	i	.	TRPC4 spec 2=9.5%*;TRPC4 spec=47%*;HEK293 MPD ctr 2-1=231%*;HEK293 MPD ctr-1=18%*
Cc1ccc(C)c(N2CCN(C(=O)CCCn3ncn4c(cc5occc54)c3=O)CC2)c1	i	0.61	i	i	i	i	.	.	.	.	.	.
CN1CCN(c2ccc(NC(=O)COc3ccccc3Cl)cc2)CC1	-9.2*	-1.5	i	i	i	i	.	.	.	.	i	i	TRPC4 spec 2=58%*;TRPC4 spec=-11%*;HEK293 MPD ctr 2-1=i;HEK293 MPD ctr-1=-186%*
COc1cc(/C=C(\C#N)C(=O)c2c[nH]c3ccccc23)cc(OC)c1O	i	-1.1	24*	i	i	i	256%*	i	72%*	i	i	88%*
NCCNC[C@@H]1COC2(CCCCCCCCCCC2)O1	-6.9*	-1	i	i	i	i	.	.	.	.	62%*	i	TRPC4 spec 2=33%*;TRPC4 spec=1.8%*;HEK293 MPD ctr 2-1=i;HEK293 MPD ctr-1=7.8%*
CCn1c(SCc2nc3ccccc3[nH]2)nnc1-c1ccccc1OC	i	1.7	i	i	i	i	.	.	.	.	.	.
